Results from ChEMBL document CHEMBL1125305, “Synthesis and antitumor activity of amino derivatives of pyridine-2-carboxaldehyde thiosemicarbazone” (1992).

Assays:
Mus musculus [1] = species on record: Mus musculus; experiment: Average change in body weight from onset to termination of therapy in mice bearing the L1210 Leukemia(dose 30x2 mg/ kg ); type: functional
Procedure, shortened: (§1)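 Female CD2F1 mice carried implanted L1210 leukemia. Drug was given ip in suspension twice daily for 6 consecutive days, beginning 24 h after implantation, with 5–10 mice per group. The value is the average percent body-weight change from onset to termination of therapy.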

Mus musculus [2] = species on record: Mus musculus; experiment: Average survival days at the dose 15x2 mg/ kg in mice bearing the L1210 Leukemia; type: functional
Procedure, shortened: (§2)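 CD2F1 female mice with implanted L1210 leukemia; each compound given ip as a suspension, twice daily for 6 consecutive days, starting 24 h after tumor implantation; 5-10 mice per group. Read-out is mean survival time, counting only mice dying before day 60. Body weight change is recorded from onset to end of therapy.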

Mus musculus [3] = species on record: Mus musculus; experiment: Average change in body weight from onset to termination of therapy in mice bearing the L1210 Leukemia(dose 15x2 mg/ kg ); type: functional; procedure, shortened: as §1
Mus musculus [4] = species on record: Mus musculus; experiment: Average change in body weight from onset to termination of therapy in mice bearing the L1210 Leukemia(dose 20x2 mg/ kg ); type: functional; procedure, shortened: as §1
Mus musculus [5] = species on record: Mus musculus; experiment: Average survival days at the dose 20 mg/ kg in mice bearing the L1210 Leukemia
Mus musculus [6] = species on record: Mus musculus; experiment: Average change in body weight from onset to termination of therapy in mice bearing the L1210 Leukemia(dose 20 mg/ kg ); type: functional; conditions: at 20 mg/kg
Procedure, shortened: (§3)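 L1210 leukemia in CD2F1 mice. Drug was given ip as a suspension once daily for 6 consecutive days, starting 24 h after tumor implantation, with 5–10 mice per group. The value is the average body-weight change from onset to termination of therapy, in percent.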

Mus musculus [7] = species on record: Mus musculus; experiment: Average change in body weight from onset to termination of therapy in mice bearing the L1210 Leukemia(dose 10x2 mg/ kg ); type: functional; procedure, shortened: as §1
Mus musculus [8] = species on record: Mus musculus; experiment: Average survival days at the dose 10x2 mg/ kg in mice bearing the L1210 Leukemia; type: functional; procedure, shortened: as §2
Mus musculus [9] = species on record: Mus musculus; experiment: Average survival days at the dose 20x2 mg/ kg in mice bearing the L1210 Leukemia; type: functional; procedure, shortened: as §2
Mus musculus [10] = species on record: Mus musculus; experiment: Average survival days at the dose 30x2 mg/ kg in mice bearing the L1210 Leukemia; type: functional; procedure, shortened: as §2
Mus musculus [11] = species on record: Mus musculus; experiment: Effect of compound on mice bearing the L1210 Leukemia expressed as T/C percent treated/control)-dose 30x2 mg/ kg; type: functional
Mus musculus [12] = species on record: Mus musculus; experiment: Effect of compound on mice bearing the L1210 Leukemia expressed as T/C percent treated/control)-dose 15x2 mg/ kg; type: functional
Mus musculus [13] = species on record: Mus musculus; experiment: Effect of compound on mice bearing the L1210 Leukemia expressed as T/C percent treated/control)-dose 10x2 mg/ kg; type: functional
Mus musculus [14] = species on record: Mus musculus; experiment: Effect of compound on mice bearing the L1210 Leukemia expressed as T/C percent treated/control)-dose 20x2 mg/ kg; type: functional
Mus musculus [15] = species on record: Mus musculus; experiment: Effect of compound on mice bearing the L1210 Leukemia expressed as T/C percent treated/control)-dose 20 mg/ kg; type: functional; conditions: at 20 mg/kg
Mus musculus [16] = species on record: Mus musculus; experiment: Average survival days at the dose 60 mg/ kg in mice bearing the L1210 Leukemia
Mus musculus [17] = species on record: Mus musculus; experiment: Average change in body weight from onset to termination of therapy in mice bearing the L1210 Leukemia(dose 60 mg/ kg ); type: functional; conditions: at 60 mg/kg; procedure, shortened: as §3
Mus musculus [18] = species on record: Mus musculus; experiment: Effect of compound on mice bearing the L1210 Leukemia expressed as T/C percent treated/control)-dose 60 mg/ kg; type: functional; conditions: at 60 mg/kg
Mus musculus [19] = species on record: Mus musculus; experiment: Average change in body weight from onset to termination of therapy in mice bearing the L1210 Leukemia(dose 40x2 mg/ kg ); type: functional; procedure, shortened: as §1
Mus musculus [20] = species on record: Mus musculus; experiment: Effect of compound on mice bearing the L1210 Leukemia expressed as T/C percent treated/control)-dose 40x2 mg/ kg; type: functional
Mus musculus [21] = species on record: Mus musculus; experiment: Average survival days at the dose 40x2 mg/ kg in mice bearing the L1210 Leukemia; type: functional; procedure, shortened: as §2
Mus musculus [22] = species on record: Mus musculus; experiment: Average change in body weight from onset to termination of therapy in mice bearing the L1210 Leukemia(dose 40 mg/ kg ); type: functional; conditions: at 40 mg/kg; procedure, shortened: as §3
Mus musculus [23] = experiment: Effect of compound on mice bearing the L1210 Leukemia expressed as T/C percent treated/control)-dose 10 mg/kg; type: functional
Mus musculus [24] = species on record: Mus musculus; experiment: Average survival days at the dose 40 mg/ kg in mice bearing the L1210 Leukemia; type: functional
Mus musculus [25] = species on record: Mus musculus; experiment: Average change in body weight from onset to termination of therapy in mice bearing the L1210 Leukemia(dose 10 mg/ kg ); type: functional; conditions: at 10 mg/kg; procedure, shortened: as §3
Mus musculus [26] = species on record: Mus musculus; experiment: Effect of compound on mice bearing the L1210 Leukemia expressed as T/C percent treated/control)-dose 40 mg/ kg; type: functional; conditions: at 40 mg/kg

SMILES | Average change in body weight (Mus musculus [1]) | Average survival (Mus musculus [2]) | Average change in body weight (Mus musculus [3]) | Average change in body weight (Mus musculus [4]) | Average change in body weight (Mus musculus [6]) | Average change in body weight (Mus musculus [7]) | Average survival (Mus musculus [8]) | Average survival (Mus musculus [9]) | Average survival (Mus musculus [10]) | T/C (Mus musculus [11]) | T/C (Mus musculus [12]) | T/C (Mus musculus [13]) | T/C (Mus musculus [14]) | T/C (Mus musculus [15]) | Average change in body weight (Mus musculus [22]) | T/C (Mus musculus [23]) | Average survival (Mus musculus [24]) | other results
N/C(S)=N/N=C/c1ccc(N)cn1 | -16% | 16.8 days | -7.7% | -12.3% | -2.8% | -3.8% | 17.6 days | 14 days | 6.9 days | 91% | 221% | 232% | 185% | 140% |  |  |  | Average survival (Mus musculus [5]): 11 days
Cc1ccnc(/C=N/N=C(/N)S)c1N | -2.4% |  |  | -3.8% |  | 1.4% | 14.8 days | 16.9 days | 17.6 days | 232% |  | 195% | 222% |  |  |  |  | Average survival (Mus musculus [16]): 14.9 days; Average change in body weight (Mus musculus [17]): 2%; T/C (Mus musculus [18]): 190%; Average change in body weight (Mus musculus [19]): -8.1%; T/C (Mus musculus [20]): 255%; Average survival (Mus musculus [21]): 19.4 days
N/C(S)=N/N=C/c1ccc(O)cn1 |  |  |  |  |  |  |  |  |  |  |  |  |  |  | 2% | 133% | 10.4 days | 
Cc1cc(/C=N/N=C(/N)S)ncc1NO |  |  |  |  |  |  |  |  |  |  |  |  |  |  |  | 136% | 10.6 days | Average change in body weight (Mus musculus [25]): -2.7%
NC(=S)N/N=C/c1ncccc1N [TRIAPINE] | -12.8% | 19.8 days | -3.3% | -12.4% |  | -6.4% | 18.7 days | 14.6 days | 7.3 days | 96% | 262% | 246% | 192% |  | -5.9% |  | 14.6 days | T/C (Mus musculus [26]): 187%
Cc1cc(/C=N/N=C(/N)S)ncc1N | -12.4% | 21 days | -7.1% | -12.1% | -7% | 1.4% | 18.6 days | 17.9 days | 14.4 days | 190% | 276% | 245% | 236% | 138% |  |  | 10.8 days | 
